From ChEMBL document CHEMBL1146160, “Synthesis and evaluation of some lipidic aminoalcohols and diamines as immunomodulators” (Bioorg Med Chem Lett, 2006)
Calls of active or inactive are those of the source. The rule behind the calls is not given here.

Columns and labels:
[1] = Cytotoxicity against BALB/c mouse splenocytes at 10 ug/ml by MTT assay; type: cell-based; conditions: splenocyte
Procedure, shortened: (§1)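 Run in parallel with the proliferation assay on splenocyte cultures without Con-A, with MTT colourimetric read-out. Cytotoxicity % = [1 − OD(cells+compd)/OD(cells)] × 100.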

[2] = Inhibition of concanavalin A-stimulated lymphoproliferation in BALB/c mouse splenocytes at 10 ug/ml by MTT assay; type: functional; conditions: Splenocyte
[3] = Cytotoxicity against BALB/c mouse splenocytes at 1 ug/ml by MTT assay; type: cell-based; conditions: splenocyte; procedure, shortened: as §1
[4] = Inhibition of concanavalin A-stimulated lymphoproliferation in BALB/c mouse splenocytes at 1 ug/ml by MTT assay; type: functional; conditions: Splenocyte
[5] = tested on: Macrophage; test: Increase in nitric oxide production in LPS-pre-stimulated rat alveolar macrophages at 100 ug/ml; type: functional
[6] = tested on: Lymphocyte; test: Reduction of rat lymphocyte stimulation by Graft-vs-Host assay relative to cyclophosphamide; type: functional; set-up: scale not given: the % may be the effect or the level left
Procedure, shortened: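 In a Graft-vs-Host assay measuring immunosuppressant ability, cyclophosphamide at 100 mg/kg/day served as the reference drug.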

[7] = tested on: Macrophage; test: Increase in nitric oxide production in normal rat alveolar macrophages; type: functional, cell-based
[8] = tested on: Macrophage; test: Increase in nitric oxide production in LPS-pre-stimulated rat alveolar macrophages; type: functional, cell-based
[9] = tested on: Macrophage; test: Increase in nitric oxide production in LPS-pre-stimulated rat alveolar macrophages at 10 ug/ml; type: functional

Compound	Activity [1] [%]	inhibition at 10 µg/mL [2] [%]	Activity [3] [%]	inhibition at 1 µg/mL [4] [%]	Activity [5] [%]	Activity [6] [%]	Activity [7]	Activity [8]	Activity [9] [%]
CCCCCCCCCCCCCCC(N)CN (stereo not given)	2.5	50.1							
CCCCCCCCCCCCCCC(CO)NCCCC (stereo not given)	16.4	49.1							
CCCCCCCCCCCCCCC(COCc1ccccc1)N(CC)CC (stereo not given)	15.6	72.6	14.1	71.6					
CCCCCCCCCCCCCCC(CO)NCCCCCCCCCC (stereo not given)	12.6	59.8	6.6	12					
CCCCCCCCCCCCCCC(CN(CC)CC)NC(=O)OC(C)(C)C (stereo not given)	7.8	89.5	6.5	65.2					
CCCCCCCCCCCCCCC(CO)N(CCCC)CCCC (stereo not given)	11.7	50.3							
CCCCCCCCCCCCCCC(CO)NCCCCCC (stereo not given)	14.6	78.4	5	74.1	25	63	inactive		
CCCCCCCCCCCCCCC(N)CNC(=O)CCCC(=O)O (stereo not given)	12.8	51					inactive	inactive	
CCCCCCCCCCCCCCC(COCc1ccccc1)NC(=O)CCCC(=O)OC (stereo not given)	2.5	3.4					inactive	inactive	
CCCCCCCCCCCCCCC(N)CN(CC)CC (stereo not given)	24.2	84.5	1.7	74.2			inactive	inactive	
CCCCCCCCCCCCCCC(N)COCc1ccccc1 (stereo not given)	12.2	79.1	0	0			inactive	inactive	
CCCCCCCCCCCCCCC(NCCCC)C(=O)O (stereo not given)	5.1	32.9							
CCCCCCCCCCCCCCC(CO)NC(=O)CCCC(=O)O (stereo not given)	14.5	49.1							
CCCCCCCCCCCCCCC(C(=O)O)N(CC)CC (stereo not given)	12.1	43.1							
CCCCCCCCCCCCCCC(CN)NC(=O)OC(C)(C)C (stereo not given)	4.3	81.2	4.2	73.4	29	32	inactive		20
CCCCCCCCCCCCCCC(CNC(=O)CCCC(=O)O)NC(=O)OC(C)(C)C (stereo not given)	1.2	80.8	0	19.3				inactive	
CCCCCCCCCCCCCCC(NC(=O)OC(C)(C)C)C(=O)O (stereo not given)	5.1	32.9							
CCCCCCCCCCCCCCC(CO)N(CC)CC (stereo not given)	12.8	79.5	7.5	74.8					
CCCCCCCCCCCCCCC(CO)NCC (stereo not given)	17.1	72.9	10.5	68.4					
CCCCCCCCCCCCCCC(COCc1ccccc1)NCC (stereo not given)	11.9	49.8							
CCCCCCCCCCCCCCC(COCc1ccccc1)NC(=O)CCCC(=O)O (stereo not given)	6.4	65.4	0	27.8			inactive	inactive	
CCCCCCCCCCCCCCC(CO)NC(=O)CCCC(=O)OC (stereo not given)	18.9	50.2							
CCCCCCCCCCCCCCC(N)CO (stereo not given)	20.2	72.4	15.1	68.7					
CCCCCCCCCCCCCCC(C(=O)O)N(CCCC)CCCC (stereo not given)	12.5	47.8							
